Measured values taken from ChEMBL document CHEMBL3872202, “Synthesis and biofilm formation reduction of pyrazole-4-carboxamide derivatives in some Staphylococcus aureus strains” (Eur J Med Chem, 2016).

Columns and labels:
[1] = system: Staphylococcus aureus; experiment: Antibiofilm activity against Staphylococcus aureus ATCC 29213 after 24 hrs by safranin staining based assay; type: functional; conditions: ATCC 29213, 24 h
[2] = system: Staphylococcus aureus; experiment: Antibiofilm activity against Staphylococcus aureus ATCC 6538 after 24 hrs by safranin staining based assay; type: functional; conditions: ATCC 6538, 24 h
[3] = system: Staphylococcus aureus; experiment: Antibiofilm activity against Staphylococcus aureus ATCC 25923 after 24 hrs by safranin staining based assay; type: functional; conditions: ATCC 25923, 24 h
[4] = system: Staphylococcus aureus; experiment: Antibiofilm activity against Staphylococcus aureus ATCC 6538 after 24 hrs by crystal-violet stain based assay; type: functional; conditions: ATCC 6538, 24 h
Procedure, shortened: (§1)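 Biofilm prevention: diluted bacterial suspension (OD about 0.040 at 570 nm) with sub-MIC concentrations from 300 to 0.3 added at time zero, 37 °C for 24 h in 24-well polystyrene plates. Wells washed three times with PBS, stained with 0.1% crystal violet for 30 min, and the stain redissolved in ethanol. OD read at 600 nm. Percent inhibition taken against untreated control wells. Triplicate, repeated at least twice.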

[5] = system: Staphylococcus aureus; experiment: Inhibition of Staphylococcus aureus ATCC 6538 planktonic growth at 250 uM after 24 hrs by microbroth dilution method
[6] = system: Staphylococcus aureus; experiment: Antibiofilm activity against Staphylococcus aureus ATCC 29213 after 24 hrs by crystal-violet stain based assay; type: functional; conditions: ATCC 29213, 24 h; procedure, shortened: as §1
[7] = system: Staphylococcus aureus; experiment: Inhibition of Staphylococcus aureus ATCC 29213 planktonic growth at 250 uM after 24 hrs by microbroth dilution method
[8] = system: Staphylococcus aureus; experiment: Inhibition of Staphylococcus aureus ATCC 25923 planktonic growth at 250 uM after 24 hrs by microbroth dilution method
[9] = system: Staphylococcus aureus; experiment: Antibiofilm activity against Staphylococcus aureus ATCC 25923 after 24 hrs by crystal-violet stain based assay; type: functional; conditions: ATCC 25923, 24 h; procedure, shortened: as §1
[10] = system: Staphylococcus aureus; experiment: Antivirulence activity against Staphylococcus aureus ATCC 29213 infected in Galleria mellonella larvae assessed as increase in larvae survival at 1 mg/kg administered as single dose pretreated for 1 hr followed by bacterial infection measured every 24 hrs for 72 hrs relative to control; type: functional
Procedure, shortened: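 Galleria mellonella larvae given a single 1 mg/kg injection in PBS with 3% DMSO 1 h before inoculation with live S. aureus ATCC 29213, injected into alternate prolegs. Controls: untouched larvae, uninfected vehicle-injected larvae, uninfected compound-treated larvae, and vehicle-pretreated infected larvae. Larvae held at 37 °C, survival checked at 24, 48 and 72 h. Three replicates of four larvae per group, Tukey post hoc test.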

[11] = Toxicity in Galleria mellonella assessed as effect on larval weight at 1 mg/kg administered as single dose measured every 24 hrs for 72 hrs; type: organism-based; conditions: in vivo
Procedure, shortened: (§2)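 Uninfected larvae given a single 1 mg/kg injection in PBS with 3% DMSO, alongside untreated and vehicle-only groups, three replicates of four larvae each. Larvae kept in starvation and monitored for weight loss and time to pupation/chrysalis formation as sub-lethal endpoints. Groups compared statistically.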

[12] = Toxicity in Galleria mellonella assessed as effect on larval survival at 1 mg/kg administered as single dose measured every 24 hrs for 72 hrs; type: organism-based; conditions: in vivo
Procedure, shortened: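 Larvae held at 37 °C and given a single 1 mg/kg injection in PBS with 3% DMSO. Controls were untreated larvae and vehicle-injected larvae. Three replicates of four larvae per group. Survival checked at 24, 48 and 72 h after injection. Results given as mean with SD and compared by post hoc Tukey test (P < 0.05).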

[13] = Toxicity in Galleria mellonella assessed as effect on time to pupation at 1 mg/kg administered as single dose measured every 24 hrs for 72 hrs; type: organism-based; conditions: in vivo; procedure, shortened: as §2

| SMILES | IC50 [1] | IC50 [2] | IC50 [3] | IC50 [4] | IC50 [6] | IC50 [9] | growth inhibition (GI) [5] | growth inhibition (GI) [7] | growth inhibition (GI) [8] | fold change (FC) [10] | Activity [11] | Activity [12] | Activity [13] |
| --- | --- | --- | --- | --- | --- | --- | --- | --- | --- | --- | --- | --- | --- |
| CCOC(=O)/C(=N/Nc1cccc(C)c1)C(=O)c1cc(C)nn1CC | 1.7 µM | 43 µM | 10 µM |  |  |  |  |  |  |  |  |  |  |
| CCOC(=O)c1cnn(-c2ccccn2)c1N |  |  |  | 91 µM | 31 µM | 102 µM | Non-Toxic | Non-Toxic | Non-Toxic |  |  |  |  |
| CCOC(=O)c1cnn(-c2ccc(S(N)(=O)=O)cc2)c1N |  |  |  | 142 µM | 28 µM | 77 µM | Non-Toxic | Non-Toxic | Non-Toxic |  |  |  |  |
| CCOC(=O)c1cnn(C)c1N |  |  |  |  | 152 µM | 159 µM | Non-Toxic | Non-Toxic | Non-Toxic |  |  |  |  |
| CCOC(=O)/C(=N/Nc1ccccc1F)C(=O)c1cc(C)nn1CC | 13 µM | 0.9 µM | 42 µM |  |  |  |  |  |  |  |  |  |  |
| CCOC(=O)c1c(C)n[nH]c1N |  |  |  | 82 µM | 62 µM | 378 µM | Non-Toxic | Non-Toxic | Non-Toxic |  |  |  |  |
| CCn1nc(C)cc1C(=O)/C(=N\Nc1cccc(Cl)c1)C(=O)O | 16 µM | 11 µM | 20 µM |  |  |  |  |  |  |  |  |  |  |
| CCOC(=O)c1cn[nH]c1N |  |  |  | 85 µM | 83 µM | 213 µM | Non-Toxic | Non-Toxic | Non-Toxic |  |  |  |  |
| CC(=O)/C(=C\NNc1cc(Cl)ccc1Cl)C(=O)Nc1ccccc1 |  |  |  | 32 µM | 2.5 µM | 2.3 µM | Non-Toxic | Non-Toxic | Non-Toxic | 1.6 | Non-Toxic | Non-Toxic | Non-Toxic |

Now from value to compound, other results behind:

| IC50 [1] | IC50 [2] | IC50 [3] | IC50 [4] | IC50 [6] | IC50 [9] | SMILES | growth inhibition (GI) [5] | growth inhibition (GI) [7] | growth inhibition (GI) [8] | fold change (FC) [10] | Activity [11] | Activity [12] | Activity [13] |
| --- | --- | --- | --- | --- | --- | --- | --- | --- | --- | --- | --- | --- | --- |
|  |  |  | 103 µM | 169 µM | 161 µM | Cc1c(C(=O)Nc2ccccc2)cnn1-c1cccc(Cl)c1 | Non-Toxic | Non-Toxic | Non-Toxic |  |  |  |  |
|  |  |  | 54 µM | 123 µM | 74 µM | Cc1cc(C(=O)Nc2ccccc2)n(-c2ccccc2)n1 | Non-Toxic | Non-Toxic | Non-Toxic |  |  |  |  |
|  |  |  | 64 µM | 54 µM | 76 µM | Cc1cc(C(=O)Nc2ccccc2)nn1-c1ccccc1 | Non-Toxic | Non-Toxic | Non-Toxic |  |  |  |  |
|  |  |  | 81 µM | 89 µM | 61 µM | Cc1c(C(=O)Nc2ccccc2)cnn1-c1cc(F)ccc1F | Non-Toxic | Non-Toxic | Non-Toxic |  |  |  |  |
|  |  |  | 90 µM | 46 µM | 64 µM | Cc1c(C(=O)Nc2ccccc2)cnn1-c1cccc([N+](=O)[O-])c1 | Non-Toxic | Non-Toxic | Non-Toxic |  |  |  |  |
|  |  |  | 95 µM | 34 µM | 222 µM | CCOC(=O)c1cnn(-c2ccccc2)c1N | Non-Toxic | Non-Toxic | Non-Toxic |  |  |  |  |
|  |  |  |  | 46 µM | 64 µM | Cc1c(C(=O)Nc2ccccc2)cnn1-c1ccc(C(F)(F)F)cc1 | Non-Toxic | Non-Toxic | Non-Toxic |  |  |  |  |
|  |  |  |  | 52 µM | 92 µM | Cc1c(C(=O)Nc2ccccc2)cnn1-c1cc(Cl)ccc1Cl | Non-Toxic | Non-Toxic | Non-Toxic |  |  |  |  |
|  |  |  | 55 µM | 127 µM | 434 µM | Cc1c(C(=O)Nc2ccccc2)cnn1-c1ccc([N+](=O)[O-])cc1 | Non-Toxic | Non-Toxic | Non-Toxic |  |  |  |  |
|  |  |  | 77 µM | 309 µM | 112 µM | Cc1c(C(=O)Nc2ccccc2)cnn1-c1ccccc1 | Non-Toxic | Non-Toxic | Non-Toxic |  |  |  |  |
|  |  |  | 30 µM | 38 µM | 552 µM | Cc1c(C(=O)Nc2ccccc2)cnn1-c1ccc(Cl)cc1 | Non-Toxic | Non-Toxic | Non-Toxic |  |  |  |  |
